Most compounds without a hit are left out; they make up all but 1.5% or so of the library.
RAD54 inh = blocks human RAD54 Holliday junction branch migration. Q92698. FAM/BHQ fluorescence. inhibition, % at 10.4 µM. hit rate 0.14% among 360,000. AID 602329;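 active = mean normalized replicate activity at least 40 and at least half of replicates scoring 40 or more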;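 note: 0% = median of neutral control wells and 100% = median of positive control wells; inhibitors cause a drop in the FAM fluorescence signal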
S100A4 MyoIIA = inhibitors of human S100A4 binding to myosin IIA peptide; inhibition, % at 10.7 µM; AID 652163; S100A4/TAMRA-MyoIIA peptide fluorescence polarization; P26447; hit rate 0.14% among 360,000;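 active = mean inhibition of at least 70% across replicates, with every replicate also reaching that level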
Target sequence (P26447 whole entry, looked up): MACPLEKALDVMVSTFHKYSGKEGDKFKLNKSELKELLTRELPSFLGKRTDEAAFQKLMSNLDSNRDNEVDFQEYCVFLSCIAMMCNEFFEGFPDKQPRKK
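Material: S100A4 monomer protein | Medium: HEPES pH 7.2 with CaCl2, KCl, NaCl, DTT, Triton | Reagent: Labelled myosin peptide probe, 5 nM | Doses: One dose per compound | Times: 5 min incubation before reading | Benchmarks: Neutral control DMSO, positive control TFP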
RAD52 anneal inh = inhibitors of human RAD52 DNA annealing | P43351 | recombinant RAD52 DNA annealing, FRET fluorescence | inhibition, % at 18.7 µM | hit rate 0.46% among 360,000;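 active = every replicate showing at least 50% inhibition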
AF4-AF9 inh = blocks AF4 peptide binding to human AF9; hit rate 0.47% among 350,000; P42568; inhibition, % at 10 µM; AlphaScreen, biotin-AF4 peptide binding to FLAG-AF9; AID 651704;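 active = every replicate reaching a set inhibition limit, whatever the replicate mean, cut at about 25% in these data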;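 note: 0% = plate neutral control median and 100% = total signal loss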
dFosB act = mouse delta FosB homodimer activation. P13346. purified delta FosB, TAMRA-CDK5 oligo fluorescence polarization; percent of positive-control signal above neutral wells. activation, % at 25 µM. hit rate 0.99% among 340,000. AID 493131;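 active = mean activation above about 17%, with every replicate also reaching it, limit read from the data, passing the limit was not always enough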
Target sequence (P13346 whole entry, looked up): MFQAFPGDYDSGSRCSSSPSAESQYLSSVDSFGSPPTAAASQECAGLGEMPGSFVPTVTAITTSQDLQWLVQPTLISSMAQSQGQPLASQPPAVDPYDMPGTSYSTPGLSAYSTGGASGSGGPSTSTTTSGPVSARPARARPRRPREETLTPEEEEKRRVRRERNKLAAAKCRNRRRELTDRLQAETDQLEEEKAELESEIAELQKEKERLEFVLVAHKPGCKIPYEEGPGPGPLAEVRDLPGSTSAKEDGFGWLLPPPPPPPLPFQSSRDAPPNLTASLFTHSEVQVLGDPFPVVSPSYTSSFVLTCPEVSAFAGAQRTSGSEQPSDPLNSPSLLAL
Numbers without * were called inactive; i = inactive; x = not tested or not shown.

SMILES | RAD54 inh | S100A4 MyoIIA | RAD52 anneal inh | AF4-AF9 inh | dFosB act
O=C(NC[C@@H]1CC[C@@H]2[C@@H](CN2S(=O)(=O)c2ccccc2[N+](=O)[O-])O1)C1CCOCC1 | x | -4 | 24 | 28* | x
O=C1C2CCCCN2C(=O)N1CCCN1CCN(c2ccc(F)cc2)CC1 (stereo unspecified) | -28 | -4 | -2 | -1 | 2
Cc1noc(C)c1S(=O)(=O)Nc1ccc2c(c1)C(=O)N([C@@H](C)CO)C[C@@H](C)[C@@H](CN(C)S(=O)(=O)c1ccc(Cl)cc1)O2 | -9 | 1 | -14 | -15 | x
Nc1cnccc1C(=O)O | -41 | 80* | i | -7 | -3
Nc1ccc(N=Nc2ccccc2)c2ccccc12 | 4 | -11 | -12 | 10 | 2
CCOc1ccc(-n2nc3c(Cl)nnc(C)c3c2C)cc1 | -1 | 1 | -15 | 58* | -3
CS(=O)(=O)c1ccc(Cl)c(NC(=O)COC(=O)c2c(Cl)cccc2Cl)c1 | -7 | 1 | -14 | -1 | -13
COc1ccc(-c2cc(C(=O)Nc3ccc(C)cc3)no2)cc1 | 15 | x | x | x | -1
Cc1cc(C(=O)OCC(=O)NC(C)c2ccccc2)c(C)o1 (stereo unspecified) | x | 1 | -2 | 2 | -4
CCCC#Cc1cnc2c(c1)C(=O)N([C@@H](C)CO)C[C@@H](C)[C@@H](CN(C)C(=O)CN1CCOCC1)O2 | -5 | x | 6 | -2 | x
O=C(c1ccccc1F)N1C[C@@H]2O[C@H](CNS(=O)(=O)c3ccccc3)CC[C@@H]21 | x | -37 | 59* | -4 | x
COc1ccc2c3c([nH]c2c1)[C@H](CO)N(C(=O)CN(C)C)CC31CN(Cc2ccccc2Cl)C1 | x | x | x | 32* | x
COc1ccc2c3c(n(C)c2c1)[C@H](CO)N(CC1CC1)CC31CCN(C(=O)CN(C)C)CC1 | x | 18 | 54* | 11 | x
Fc1ccc(C2Nc3cccc4cccc(c34)N2)cc1 | -14 | -15 | -14 | 5 | 25*
COc1ccccc1CN1C[C@@H]2N[C@H](C1)C2c1ccc(-c2ccc(C#N)cc2)cc1 (stereo partly specified) | x | 10 | 43 | 11 | x
CN(C)C(=O)C[C@@H]1C=C[C@H](NC(=O)Nc2cccc(F)c2)[C@@H](CO)O1 | -16 | 97* | 5 | -11 | x
O=C(COC(=O)c1cc(Br)ccc1O)NNC(=O)c1cccs1 | 4 | -14 | -10 | -1 | 29*
COC(=O)C1=C(C)Nc2nc(SCc3ccccc3)[nH]c(=O)c2C1c1cccs1 (stereo unspecified) | 5 | 10 | -11 | 49* | 5
CCN(CC)c1ccc(CNc2ccc3c(c2)ncn3CC)cc1 | x | -10 | 5 | 45* | x
CCOC(=O)N1CCN(C(=O)C2CCN(c3nnc(-n4cccc4)s3)CC2)CC1 | -3 | -2 | -10 | 3 | -2
COc1ccc(/C=N/N2CCN(c3ccccc3)CC2)cc1Br | -3 | -3 | 1 | -12 | -1
O=C(NCc1csc2ccc(Cl)cc12)Nc1ccccc1 | x | 3 | -2 | 0 | 13
C[C@@H]1CN([C@@H](C)CO)S(=O)(=O)c2ccc(C#Cc3ccc(F)cc3)cc2O[C@H]1CN(C)C(=O)CN(C)C | 12 | 1 | 55* | 12 | x
O=C(CCN1C(=O)/C(=C/c2ccccc2Cl)SC1=S)NC1C=CS(=O)(=O)C1 (stereo unspecified) | 0 | -1 | -14 | 1 | 28*
CO[C@@H]1CN(C)C(=O)c2ccc(NC(=O)NC(C)C)cc2OC[C@@H](C)N(C(=O)C2CCC2)C[C@H]1C | x | 1 | 6 | -3 | x
SMILES | RAD54 inh | S100A4 MyoIIA | RAD52 anneal inh | AF4-AF9 inh | dFosB act
CSc1ccccc1NC(=O)c1cc(-c2cccnc2)nc2ccc(Br)cc12 | -1 | -13 | -28 | -4 | 27*
Cn1ccc2c(N3CCOCC3)cc3c(c21)C1CCC3C1 (stereo unspecified) | -12 | 0 | -10 | 26* | x
Cc1ccc(CNC(=O)Cn2cnc(C(=O)Nc3ccc(C)c(C)c3)n2)o1 | 5 | 76* | 2 | 0 | 4
CO[C@H]1CN(C)C(=O)c2cc(NC(=O)Nc3ccccc3)ccc2OC[C@@H](C)N(CC2CC2)C[C@@H]1C | 7 | -11 | -1 | 2 | x
COCCn1c(SCC(=O)N2CCCC2)nnc1-c1ccco1 | 7 | -2 | -7 | 28* | -2
COc1ccc2c3c([nH]c2c1)[C@H](CO)N(Cc1cccc(Cl)c1)CC31CN(C)C1 | x | -2 | 56* | 2 | x
Cc1ccc(S(=O)(=O)N2CCOCC2)cc1NC(=O)COC(=O)/C=C/c1ccc(F)cc1 | x | -1 | 8 | 1 | 81*
O=C(NCCCN1CCOCC1)c1cc(-c2ccc(F)cc2)on1 | 9 | x | x | x | -12
O=C(NC1CCC1)[C@H]1[C@H](CO)[C@H]2Cn3c(ccc(-c4ccccc4F)c3=O)[C@H]2N1Cc1ccncc1 | 12 | -5 | 71* | 0 | x
C[C@@H]1CCCCO[C@@H](CN(C)C)[C@@H](C)CN([C@@H](C)CO)C(=O)c2cc(NS(=O)(=O)c3ccccc3)ccc2O1 | -2 | -2 | -31 | -4 | x
Cc1nn(Cc2ccc(Cl)c(Cl)c2)c(C)c1NC(=O)c1cc(-c2ccc3c(c2)OCO3)on1 | 8 | x | x | x | -11
Nc1ncnc2c1ncn2C1OC(C(=O)NC2CC2)C(O)C1O (stereo unspecified) | -9 | 1 | -1 | 48* | 0
CCn1c(C)nc2cc(C(=O)N/N=C/c3cccc(OC)c3O)ccc21 | x | 0 | -8 | -11 | 22*
Cc1ccccc1-c1ccc2c(c1)O[C@H](CN(C)Cc1ccncc1)[C@H](C)CN([C@@H](C)CO)S2(=O)=O | 2 | 7 | 10 | 7 | x
COc1ccc2c(c1)[nH]c1c(=O)n(/N=C/c3ccc(OC)c(CN4CCCCC4)c3)cnc12 | -4 | -7 | -5 | -6 | 74*
COCCNC(=O)CSc1ccc(-c2nc3ccccc3[nH]2)cn1 | 8 | 2 | -16 | -19 | -8
c1ccn(CCc2ccncc2)c1 | 4 | -3 | -19 | 0 | -2
Cc1nc2nc(SCC(=O)NCCCN3CCCCC3)nn2c(C)c1Cc1ccccc1 | 15 | -9 | -6 | -1 | 3
COc1ccc(CC(=O)NCCc2ccc(OC)c(OC)c2)cc1 | -2 | 2 | -3 | 4 | -3
COc1cccc(CN2CC3(CN(C)C3)c3c([nH]c4cc(OC)ccc34)[C@@H]2CO)c1 | x | 116* | 34 | 14 | x
COc1cc(/C=C2\SC(=S)N(NC(=O)c3cccnc3)C2=O)ccc1O | x | 0 | i | -1 | 31*

Assay outcomes: PubChem BioAssay, Broad Institute
